Data taken from ChEMBL document CHEMBL4842312, “Phenoxazine nucleoside derivatives with a multiple activity against RNA and DNA viruses” (Eur J Med Chem, 2021).

What was measured:
Human alphaherpesvirus 3 [1] = assay: Antiviral activity against Varicella zoster virus assessed as inhibition of viral replication; type: functional, organism-based
SARS-CoV-2 = assay: Antiviral activity against SARS COV-2 infected in monkey vero cells assessed as reduction in virus-induced cytopathic effect preincubated with virus for 1 hr followed by cell infection and measured after 5 days by microscopic analysis; type: functional, organism-based; conditions: Severe acute respiratory syndrome coronavirus 2, Vero
Vero = assay: Cytotoxicity in African green monkey Vero cells assessed as reduction in cell viability measured after 5 days by resazurin dye based assay; conditions: chlorocebus sabaeus, vero, 120 h; time 5 day
In short: (§1)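 Cells (about 10⁵/well, 5% FBS) were added to two-fold compound dilutions (eight concentrations from 100 μM; DMSO control) and held 5 days at 36.5 °C in CO2. Medium was then replaced with resazurin (25 μg/mL) for 4 h and stopped with SDS. Fluorescence was read at Ex 525 / Em 580–640 nm, with background wells without resazurin subtracted. Done in two replicates; CC50 calculated.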

Human alphaherpesvirus 3 [2] = assay: Antiviral activity against thymidine kinase deficient Varicella zoster virus; type: functional, organism-based
In short: (§2)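 Confluent HEL cultures received 100 CCID50 or 20 PFU of virus, with 2 h adsorption before inoculum removal. Cells were then incubated with compound from 100 μM downward. Cytopathicity or plaques were scored once untreated infected controls reached completion.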

[3] = Selectivity index, ratio of CC50 for human HEL cells to EC50 for antiviral activity against thymidine kinase positive Varicella zoster virus; type: toxicity; conditions: read-out: Ratio CC50/EC50
[4] = Selectivity index, ratio of CC50 for human HEL cells to EC50 for antiviral activity against thymidine kinase deficient Varicella zoster virus; type: toxicity; conditions: read-out: Ratio CC50/EC50
[5] = tested on: Respiratory syncytial virus; assay: Antiviral activity against Respiratory syncytial virus assessed as reduction in virus-induced cytopathic effect by MTS assay; type: functional, organism-based; conditions: human respiratory syncytial virus
[6] = tested on: Tick-borne encephalitis virus; assay: Antiviral activity against Tick-borne encephalitis virus infected in pig PEK cells assessed as reduction in virus plaque formation preincubated with virus for 1 hr followed by cell infection and measured after 1 hr by crystal violet staining based assay; type: functional, organism-based
Human alphaherpesvirus 3 [7] = assay: Antiviral activity against thymidine kinase positive Varicella zoster virus; type: functional, organism-based; in short: as §2
MDCK = assay: Cytotoxicity in dog MDCK cells assessed as reduction in cell viability measured after 3 days by beckman coulter counting method; type: cell-based, Canis lupus familiaris; conditions: mdck, 72 h, time 3 day
In short: (§3)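 Cells were seeded at 5 × 10³/well, grown 24 h, then exposed to compound from 100 μM downward for 3 days at 37 °C. Cell number was counted with a Coulter counter.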

[8] = Selectivity index, ratio of CC50 for pig PEK cells to EC50 for Antiviral activity against Powassan virus infected in pig PEK cells; type: toxicity, cell-based; conditions: read-out: Ratio CC50/EC50
HEL = assay: Cytotoxicity against human HEL cells assessed as reduction in cell viability measured after 3 days by beckman coulter counting method; type: cell-based; conditions: 72 h, time 3 day; in short: as §3
Influenza A virus = assay: Antiviral activity against Influenza A virus (H1N1) infected in MDCK cells assessed as reduction in cytopathic effect preincubated with cells for 1 hrs followed by viral addition and measured after 24 hrs by Reed-Muench method; type: functional, organism-based
In short: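 MDCK monolayers were pre-incubated 1 h at 37 °C with 3-fold compound dilutions (from 2 mg/mL DMSO stock), then infected at MOI 1 for 24 h. Supernatant yield was titrated by 10-fold dilutions on fresh MDCK for 72 h. Titre was read by hemagglutination with 1% chicken erythrocytes and calculated by Reed-Muench as TID50 per 100 μL.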

[9] = Selectivity index, ratio of CC50 for African green monkey Vero cells to EC50 for Antiviral activity against Chikungunya virus infected in African green monkey Vero cells; type: toxicity; conditions: read-out: Ratio CC50/EC50
HEp-2 = assay: Cytotoxicity in human Hep2 cells assessed as reduction in cell viability measured after 3 days by beckman coulter counting method; type: functional; conditions: HEp-2, 72 h, time 3 day
In short: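 Hep2 cells seeded at 5 × 10³ cells/well and allowed to grow 24 h, then exposed to compound dilutions starting at 100 μM for 3 days at 37 °C. Cell number measured by Coulter counter.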

Human betaherpesvirus 5 [10] = assay: Antiviral activity against Human cytomegalovirus Davis; type: functional, organism-based; conditions: Human betaherpesvirus 5, Davis; in short: as §2
[11] = Selectivity index, ratio of CC50 for pig PEK cells to EC50 for Antiviral activity against Tick-borne virus encephalitis infected in pig PEK cells; type: toxicity, cell-based; conditions: read-out: Ratio CC50/EC50
Chikungunya virus = assay: Antiviral activity against Chikungunya virus infected in African green monkey Vero cells assessed as reduction in virus plaque formation preincubated with virus for 1 hr followed by cell infection and measured after 1 hr by crystal violet staining based assay; type: functional, organism-based
Powassan virus = assay: Antiviral activity against Powassan virus infected in pig PEK cells assessed as reduction in virus plaque formation preincubated with virus for 1 hr followed by cell infection and measured after 1 hr by crystal violet staining based assay; type: functional, organism-based
Human betaherpesvirus 5 [12] = assay: Antiviral activity against Human cytomegalovirus AD169; type: functional, organism-based; conditions: Human betaherpesvirus 5, AD169; in short: as §2
[13] = Cytotoxicity in pig PEK cells assessed as reduction in cell viability measured after 5 days by resazurin dye based assay; parameters: species or system Sus scrofa, Kidney; conditions: 120 h, time 5 day; in short: as §1
[14] = Selectivity index, ratio of CC50 for pig PEK cells to EC50 for Antiviral activity against Omsk hemorrhagic fever virus infected in pig PEK cells; type: toxicity, cell-based; conditions: read-out: Ratio CC50/EC50
[15] = tested on: Omsk hemorrhagic fever virus; assay: Antiviral activity against Omsk hemorrhagic fever virus infected in pig PEK cells assessed as reduction in virus plaque formation preincubated with virus for 1 hr followed by cell infection and measured after 1 hr by crystal violet staining based assay; type: functional, organism-based

Compound: CCCCCCCc1cc2cn([C@H]3C[C@H](O)[C@@H](CO)O3)c(=O)nc2o1
- EC50 (Human alphaherpesvirus 3 [1]): 0.027 µM

Compound: NCCOc1cccc2c1Nc1nc(=O)n([C@H]3C[C@H](O)[C@@H](CO)O3)cc1O2
- EC50 (SARS-CoV-2): 1.12 µM
- CC50 (Vero): 1.81 µM

Compound: COc1ccc(C(OC[C@H]2O[C@@H](n3cc4c(nc3=O)Nc3ccccc3O4)[C@H](OC)[C@@H]2O)(c2ccccc2)c2ccc(OC)cc2)cc1
- EC50 (SARS-CoV-2): 12.4 µM
- CC50 (Vero): 26.5 µM

Compound: CCCCCCCCCOc1ccc2c(c1)Nc1nc(=O)n([C@H]3C[C@H](O)[C@@H](CO)O3)cc1O2
- EC50 (Human alphaherpesvirus 3 [2]): 14.2 µM
- selectivity ratio [3]: > 500
- EC50 (SARS-CoV-2): > 100 µM
- selectivity ratio [4]: > 8
- EC50 [5]: > 100 µM
- EC50 [6]: 5.3 µM
- EC50 (Human alphaherpesvirus 3 [7]): 0.2 µM
- CC50 (MDCK): > 100 µM
- selectivity ratio [8]: > 13
- CC50 (HEL): > 100 µM
- EC50 (Influenza A virus): > 40 µM
- selectivity ratio [9]: > 13
- CC50 (HEp-2): > 100 µM
- EC50 (Human betaherpesvirus 5 [10]): > 100 µM
- selectivity ratio [11]: > 18
- CC50 (Vero): > 100 µM
- EC50 (Chikungunya virus): 7.4 µM
- EC50 (Powassan virus): 7.7 µM
- EC50 (Human betaherpesvirus 5 [12]): > 100 µM
- CC50 [13]: > 100 µM

Compound: CO[C@@H]1[C@H](O)[C@@H](CO)O[C@H]1n1cc2c(nc1=O)Nc1ccccc1O2
- EC50 (SARS-CoV-2): > 100 µM
- CC50 (Vero): > 100 µM

Compound: COc1ccc(C(OC[C@H]2O[C@@H](n3cc4c(nc3=O)Nc3ccccc3O4)[C@H](O)[C@@H]2O)(c2ccccc2)c2ccc(OC)cc2)cc1
- EC50 (SARS-CoV-2): 11.5 µM
- CC50 (Vero): 15.9 µM

Compound: O=c1nc2c(cn1COCCO)Oc1ccccc1N2
- EC50 (Human alphaherpesvirus 3 [2]): > 100 µM
- EC50 (SARS-CoV-2): > 100 µM
- EC50 [5]: > 100 µM
- selectivity ratio [14]: > 13
- EC50 [6]: 23.6 µM
- EC50 (Human alphaherpesvirus 3 [7]): > 100 µM
- CC50 (MDCK): > 100 µM
- CC50 (HEL): > 100 µM
- EC50 (Influenza A virus): 25 µM
- selectivity ratio [9]: > 3
- CC50 (HEp-2): > 100 µM
- EC50 (Human betaherpesvirus 5 [10]): > 100 µM
- selectivity ratio [11]: > 4
- CC50 (Vero): > 100 µM
- EC50 (Chikungunya virus): 28 µM
- EC50 (Powassan virus): > 50 µM
- EC50 [15]: 7.2 µM
- EC50 (Human betaherpesvirus 5 [12]): > 100 µM
- CC50 [13]: > 100 µM

Compound: COc1ccc(C(OC[C@H]2O[C@@H](n3cc4c(nc3=O)Nc3c(OCCN)cccc3O4)C[C@@H]2O)(c2ccccc2)c2ccc(OC)cc2)cc1
- EC50 (SARS-CoV-2): > 100 µM
- CC50 (Vero): > 100 µM

Compound: Nc1onc(C(=O)OCC23CC4CC(CC(C4)C2)C3)c1CCc1ccccc1
- EC50 [6]: 4 µM
- EC50 (Powassan virus): 15 µM
- EC50 [15]: 15 µM
- CC50 [13]: > 100 µM

Compound: NOCN1c2ccccc2Oc2cn([C@H]3C[C@H](O)[C@@H](CO)O3)c(=O)nc21
- EC50 (SARS-CoV-2): > 100 µM
- CC50 (Vero): > 100 µM

Compound: CCCCCCCCCOc1ccc2c(c1)Nc1nc(=O)n(COCCO)cc1O2
- EC50 (Human alphaherpesvirus 3 [2]): > 100 µM
- EC50 (SARS-CoV-2): > 100 µM
- EC50 (Human alphaherpesvirus 3 [7]): > 100 µM
- CC50 (MDCK): > 100 µM
- CC50 (HEL): > 100 µM
- EC50 (Influenza A virus): > 100 µM
- EC50 (Human betaherpesvirus 5 [10]): > 100 µM
- EC50 (Human betaherpesvirus 5 [12]): > 100 µM

Compound: O=c1nc2c(cn1[C@@H]1O[C@H](CO)[C@@H](O)[C@H]1O)Oc1ccccc1N2
- EC50 (SARS-CoV-2): > 100 µM
- CC50 (Vero): > 100 µM

Compound: NCCOc1cccc2c1Nc1nc(=O)n([C@@H]3O[C@H](CO)[C@@H](O)[C@H]3O)cc1O2
- EC50 (SARS-CoV-2): 2.52 µM
- CC50 (Vero): 2.92 µM
